Activity calls are given as the source filed them. The rule behind the calls is not given here.
Experiments:
[1] = Stability in carboxylesterase 1 knockout C57BL/6 mouse brain assessed as intact compound level at 16.62 mg/kg, po administered as single dose measured upto 8 hrs by LC-MS/MS analysis; assay type: ADME, organism-based; conditions: read-out: Stability
Mus musculus = assay: Antiinflammatory activity against GFAP-EGFP transgenic mouse model assessed as as inhibition of GFP-labeled extracellular vesicle release at 3 to 10 mg/kg, po pretreated with compound for 30 mins followed by IL-1beta injection measured after 4 hrs; assay type: functional, organism-based; conditions: dose 3-10 mg/kg
Method in brief: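 Euthanized 4 h later. Platelet-free plasma was prepared and GFP+ EVs were captured on anti-GFP antibody-coupled magnetic beads and counted by particle tracking, blinded. Mean ± SEM, one-way ANOVA with Tukey.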

[2] = Tmax in carboxylesterase 1 knockout C57BL/6 mouse plasma at 16.62 mg/kg, po administered as single dose measured upto 8 hrs by LC-MS/MS analysis; assay type: ADME, organism-based
[3] = Prodrug conversion in carboxylesterase 1 knockout C57BL/6 mouse plasma assessed as increase in 2,6-Dimethoxy-4-(4-phenyl-5-thiophen-2-yl-1H-imidazol-2-yl)phenol release at 16.62 mg/kg, po administered as single dose measured after 2 hrs by LC-MS/MS analysis; assay type: ADME, organism-based; conditions: in vivo
[4] = Prodrug conversion in carboxylesterase 1 knockout C57BL/6 mouse brain assessed as increase in 2,6-Dimethoxy-4-(4-phenyl-5-thiophen-2-yl-1H-imidazol-2-yl)phenol release at 16.62 mg/kg, po administered as single dose measured after 2 hrs by LC-MS/MS analysis; assay type: ADME, organism-based; conditions: in vivo
[5] = Metabolic stability of the compound in carboxylesterase 1 knockout mouse brain assessed as parent compound remaining at 10 uM measured after 1 hr in by UPLC analysis; assay type: ADME, tissue-based
Method in brief: (§1)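 Plasma, or liver or brain homogenised 10-fold in 0.1 M potassium phosphate buffer, from CES1−/− mice. Spiked with 10 μM prodrug (final) and shaken at 37 °C for 1 h, in triplicate. Samples at 0 and 1 h were quenched with three volumes of acetonitrile containing losartan. Intact prodrug was measured by UHPLC-orbitrap MS and expressed as % remaining, mean ± SE.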

[6] = Prodrug conversion in carboxylesterase 1 knockout C57BL/6 mouse brain assessed as Cmax of 2,6-Dimethoxy-4-(4-phenyl-5-thiophen-2-yl-1H-imidazol-2-yl)phenol at 16.62 mg/kg, po administered as single dose measured upto 8 hrs by LC-MS/MS analysis; assay type: ADME, organism-based; parameters: dose 16.62 mg/kg, time < 8 hrs, route po; conditions: in vivo
[7] = Stability in carboxylesterase 1 knockout C57BL/6 mouse plasma assessed as intact compound level at 16.62 mg/kg, po administered as single dose measured upto 8 hrs by LC-MS/MS analysis; assay type: ADME, organism-based; conditions: read-out: Stability
[8] = Metabolic stability of the compound in carboxylesterase 1 knockout mouse plasma assessed as parent compound remaining at 10 uM measured after 1 hr in by UPLC analysis; assay type: ADME, cell-free; method in brief: as §1
[9] = Prodrug conversion in carboxylesterase 1 knockout C57BL/6 mouse brain assessed as AUC of 2,6-Dimethoxy-4-(4-phenyl-5-thiophen-2-yl-1H-imidazol-2-yl)phenol at 16.62 mg/kg, po administered as single dose measured upto 8 hrs by LC-MS/MS analysis; assay type: ADME, organism-based; parameters: dose 16.62 mg/kg, time < 8 hrs, route po; conditions: in vivo
[10] = Half life in carboxylesterase 1 knockout C57BL/6 mouse brain at 16.62 mg/kg, po administered as single dose measured upto 8 hrs by LC-MS/MS analysis; assay type: ADME, organism-based
[11] = Half life in carboxylesterase 1 knockout C57BL/6 mouse plasma at 16.62 mg/kg, po administered as single dose measured upto 8 hrs by LC-MS/MS analysis; assay type: ADME, organism-based
[12] = Tmax in carboxylesterase 1 knockout C57BL/6 mouse brain at 16.62 mg/kg, po administered as single dose measured upto 8 hrs by LC-MS/MS analysis; assay type: ADME, organism-based
[13] = Prodrug conversion in carboxylesterase 1 knockout C57BL/6 mouse plasma assessed as AUC of 2,6-Dimethoxy-4-(4-phenyl-5-thiophen-2-yl-1H-imidazol-2-yl)phenol at 16.62 mg/kg, po administered as single dose measured upto 8 hrs by LC-MS/MS analysis; assay type: ADME, organism-based; parameters: time < 8 hrs, dose 16.62 mg/kg, route po; conditions: in vivo
[14] = Protein binding in mouse plasma assessed as free fraction at 3 to 10 mg/kg, po by ultrafiltration assay; assay type: ADME, organism-based; conditions: dose 3-10 mg/kg
[15] = Prodrug conversion in carboxylesterase 1 knockout C57BL/6 mouse plasma assessed as Cmax of 2,6-Dimethoxy-4-(4-phenyl-5-thiophen-2-yl-1H-imidazol-2-yl)phenol at 16.62 mg/kg, po administered as single dose measured upto 8 hrs by LC-MS/MS analysis; assay type: ADME, organism-based; parameters: time < 8 hrs, dose 16.62 mg/kg, route po; conditions: in vivo
[16] = Metabolic stability of the compound in carboxylesterase 1 knockout mouse liver assessed as parent compound remaining at 10 uM measured after 1 hr in by UPLC analysis; assay type: ADME, tissue-based; method in brief: as §1
[17] = Ratio of prodrug conversion in carboxylesterase 1 knockout C57BL/6 mouse brain to plasma assessed as 2,6-Dimethoxy-4-(4-phenyl-5-thiophen-2-yl-1H-imidazol-2-yl)phenol release at 16.62 mg/kg, po administered as single dose measured after 2 hrs by LC-MS/MS analysis; assay type: ADME, organism-based

CCC1CC(N2CCCCC2)CC(CC)N1C(=O)Oc1c(OC)cc(-c2nc(-c3ccccc3)c(-c3cccs3)[nH]2)cc1OC (stereo not drawn)
concentration at 8 h [1]: 0.0352 µM
Activity (Mus musculus): Active
Tmax [2]: 2 h
Drug metabolism [3]: 189.3 nM
Drug metabolism [4]: 61.5 nM
Stability [5]: 100%
Cmax [6]: 69 pmol·h/g
concentration at 8 h [7]: 0.283 µM
Stability [8]: 92%
AUC [9]: 247 pmol·h/g
half-life [10]: 1.8 h
half-life [11]: 2.7 h
Tmax [12]: 2 h
AUC [13]: 1047 pmol·h/g
fraction unbound [14]: 0.9
Cmax [15]: 190 pmol·h/g
Stability [16]: 100%
BPR [17]: 0.24
